Source: paper PMC8327296 (Journal of medicinal chemistry, 2018)

Legend:
recombinant A2BR (human) = biological target: T1, recombinant A2BR (human) (Homo sapiens, UniProt P29275); test: Competition radioligand binding, human A2BR
T1 sequence (P29275 1-332): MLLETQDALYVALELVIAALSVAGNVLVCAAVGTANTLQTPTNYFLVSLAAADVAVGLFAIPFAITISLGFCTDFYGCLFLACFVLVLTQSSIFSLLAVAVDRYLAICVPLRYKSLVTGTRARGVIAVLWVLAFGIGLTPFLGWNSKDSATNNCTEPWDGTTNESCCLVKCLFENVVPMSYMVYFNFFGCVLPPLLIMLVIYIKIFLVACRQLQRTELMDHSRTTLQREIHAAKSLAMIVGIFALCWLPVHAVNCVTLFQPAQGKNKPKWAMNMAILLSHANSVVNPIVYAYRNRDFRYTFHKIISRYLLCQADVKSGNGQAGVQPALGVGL
Method in brief: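 Adenosine deaminase-treated membranes (3 units/mL, 30 min, 37 °C) of HEK293 cells carrying recombinant human A2BR. […] Nonspecific binding with 100 μM XAC. GF/B filtration, scintillation counting. Ki via Cheng–Prusoff, mean ± SEM of 2–4 experiments in duplicate.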

recombinant A3R (human) = biological target: T2, recombinant A3R (human) (Homo sapiens, UniProt P0DMS8); test: Competition radioligand binding, human A3R; conditions: for inhibition at 1 µM: read-out: % inhib., A3
T2 sequence (P0DMS8 1-318): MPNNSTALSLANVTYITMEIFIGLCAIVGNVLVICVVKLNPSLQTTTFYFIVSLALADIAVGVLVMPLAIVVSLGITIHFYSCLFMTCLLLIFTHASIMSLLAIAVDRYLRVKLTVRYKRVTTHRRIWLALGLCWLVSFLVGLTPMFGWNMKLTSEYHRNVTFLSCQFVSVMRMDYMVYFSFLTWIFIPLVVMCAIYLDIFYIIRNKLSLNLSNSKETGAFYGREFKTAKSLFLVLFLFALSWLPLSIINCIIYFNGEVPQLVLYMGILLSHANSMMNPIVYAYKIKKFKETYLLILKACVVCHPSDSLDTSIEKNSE

recombinant A2AR (human) = recombinant A2AR (human) (Homo sapiens, UniProt P29274); test: Competition radioligand binding, human A2AR; conditions: for inhibition at 1 µM: read-out: % inhib., A2A
Chain of recombinant A2AR (human) (P29274 whole entry): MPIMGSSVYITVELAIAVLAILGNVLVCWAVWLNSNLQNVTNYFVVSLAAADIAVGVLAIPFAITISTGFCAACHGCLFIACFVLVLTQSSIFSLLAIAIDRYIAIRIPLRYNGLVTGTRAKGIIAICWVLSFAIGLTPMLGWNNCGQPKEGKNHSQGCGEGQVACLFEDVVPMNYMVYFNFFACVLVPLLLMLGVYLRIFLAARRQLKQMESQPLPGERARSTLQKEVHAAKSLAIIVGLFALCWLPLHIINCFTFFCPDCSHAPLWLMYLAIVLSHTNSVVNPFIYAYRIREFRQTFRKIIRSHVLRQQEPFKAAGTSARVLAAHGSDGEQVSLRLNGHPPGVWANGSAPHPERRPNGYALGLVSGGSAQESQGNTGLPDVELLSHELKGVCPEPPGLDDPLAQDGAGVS
Method in brief: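 Human A2AR expressed in HEK293 cells; membranes treated with adenosine deaminase 3 units/mL for 30 min at 37 °C. […] Nonspecific binding with 10 μM XAC. Filtration on GF/B, scintillation counting. Ki by Cheng–Prusoff, mean ± SEM of 2–4 experiments in duplicate.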

A1R [1] = biological target: T3, A1R (Homo sapiens, UniProt P30542); test: Competition radioligand binding, human A1R
T3 sequence (P30542 1-326): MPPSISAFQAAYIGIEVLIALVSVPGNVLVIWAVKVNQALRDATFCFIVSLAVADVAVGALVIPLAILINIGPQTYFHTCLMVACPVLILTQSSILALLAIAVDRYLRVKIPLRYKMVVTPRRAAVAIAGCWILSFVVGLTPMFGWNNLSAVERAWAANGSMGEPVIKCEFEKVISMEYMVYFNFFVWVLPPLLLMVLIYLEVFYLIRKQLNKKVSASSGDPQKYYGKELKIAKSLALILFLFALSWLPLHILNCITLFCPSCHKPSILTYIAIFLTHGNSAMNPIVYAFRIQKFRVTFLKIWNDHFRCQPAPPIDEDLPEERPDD
Method in brief: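 Membranes from HEK293 cells expressing recombinant human A1R (DMEM, 10% FBS, 37 °C, 5% CO2), treated with adenosine deaminase 3 units/mL for 30 min at 37 °C. 20 μg protein per tube incubated 60 min at 25 °C in 50 mM Tris·HCl with 10 mM MgCl2, 0.5 nM [3H]8-cyclopentyl-1,3-dipropylxanthine and varied test compound. Nonspecific binding defined with 10 μM XAC. Bound ligand collected on GF/B filters and counted by scintillation. Ki by Cheng–Prusoff; mean ± SEM of 2–4 experiments in duplicate.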

A1R [2] = biological target: T3, A1R; test: cAMP accumulation assay; type: cell-based; conditions: for Emax: HEK293, read-out: A1 functional efficacy (Emax %)
Method in brief: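 HEK293 cells expressing A1R seeded at 1,000 cells/well on poly-D-lysine and kept overnight at 37 °C. Preincubated 30 min at 37 °C with adenosine deaminase 3 units/ml, rolipram 10 μM and the A2B antagonist PSB603 1 μM. Agonist applied 20 min, then forskolin 10 μM for 15 min at 37 °C. Cells lysed in 0.3% Tween-20 and cAMP measured by AlphaScreen. Emax relative to a reference agonist set at 100%.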

[3] = biological target: A2AR, rat brain membranes (striatum) (Rattus norvegicus, UniProt P30543); test: Competition radioligand binding, rat brain homogenates
Chain of A2AR, rat brain membranes (striatum) (P30543 whole entry): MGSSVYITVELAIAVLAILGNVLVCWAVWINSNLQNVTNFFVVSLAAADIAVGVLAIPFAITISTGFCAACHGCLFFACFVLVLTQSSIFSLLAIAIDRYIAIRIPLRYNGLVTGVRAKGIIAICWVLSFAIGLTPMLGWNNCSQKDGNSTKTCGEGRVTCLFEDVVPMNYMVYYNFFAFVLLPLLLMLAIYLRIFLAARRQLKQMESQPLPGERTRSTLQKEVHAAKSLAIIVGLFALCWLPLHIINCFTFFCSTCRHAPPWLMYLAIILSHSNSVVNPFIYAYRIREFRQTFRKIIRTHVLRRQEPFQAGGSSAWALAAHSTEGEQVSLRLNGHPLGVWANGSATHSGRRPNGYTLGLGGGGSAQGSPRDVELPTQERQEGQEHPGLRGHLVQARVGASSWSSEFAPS
Method in brief: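 Rat striatum homogenate incubated 60 min at 25 °C in 50 mM Tris·HCl/10 mM MgCl2 with 0.8 nM [3H]ZM241385 and varied test compound. Nonspecific binding defined with 10 μM XAC. GF/B filtration with 3 ice-cold washes, then scintillation counting. Ki from IC50 by Cheng–Prusoff; mean ± SEM of 2–4 experiments in duplicate.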

[4] = biological target: T4, A1R, rat brain membranes (forebrain) (Rattus norvegicus, UniProt P25099); test: Competition radioligand binding, rat brain homogenates
T4 sequence (P25099 1-326): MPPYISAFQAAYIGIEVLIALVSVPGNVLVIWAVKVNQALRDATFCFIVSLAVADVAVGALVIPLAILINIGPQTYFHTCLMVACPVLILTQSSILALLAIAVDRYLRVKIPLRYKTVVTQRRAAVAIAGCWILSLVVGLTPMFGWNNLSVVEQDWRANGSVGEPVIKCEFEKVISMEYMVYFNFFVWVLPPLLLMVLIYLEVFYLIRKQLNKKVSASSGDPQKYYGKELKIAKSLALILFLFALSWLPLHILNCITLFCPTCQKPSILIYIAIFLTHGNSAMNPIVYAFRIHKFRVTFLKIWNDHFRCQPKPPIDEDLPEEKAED
Method in brief: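 Rat forebrain homogenate incubated 60 min at 25 °C in 50 mM Tris·HCl with 10 mM MgCl2, 0.5 nM [3H]8-cyclopentyl-1,3-dipropylxanthine and varied test compound. Nonspecific binding defined with 10 μM XAC. Separation by GF/B filtration with 3 ice-cold buffer washes, then scintillation counting. IC50 converted to Ki by Cheng–Prusoff; mean ± SEM of 2–4 experiments in duplicate.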

[5] = Small animal PET, brain uptake in rats; type: in vivo, rat; conditions: 11C-labelled compound; for BBB permeability: rat pilot PET study; for standard uptake value (SUV), brain uptake: rat, whole brain, 10 min after intravenous administration
Method in brief: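 Male Wistar rats (2–3 months, 318 ± 40 g) under 2–5% isoflurane, temperature held near 36.9 °C. After a 10 min transmission scan, 20.8–37.0 MBq 11C-labelled test compound in saline infused iv (tail vein or penile catheter, 600 μL/min). 90 min dynamic list-mode microPET, template coregistration, regional time-activity curves. Test–retest (n=3) 30 min later; blocking drugs given 10 min before the second injection.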

| Ki (recombinant A2BR (human)) | Ki (A1R [1]) | Emax (A1R [2]) | Ki (recombinant A3R (human)) | Ki (recombinant A2AR (human)) | Structure (SMILES) | further results |
| --- | --- | --- | --- | --- | --- | --- |
| 305 ± 108 nM | 29 ± 0.1 nM | -2 ± 3.5% | – | – | COc1ccc(-c2nc(SCc3cccc(C)n3)nc(N)c2C#N)cc1 [21a, 4-Amino-6-(4-methoxyphenyl)-2-(((6-methylpyridin-2-yl)methyl)thio)pyrimidine-5-carbonitrile] | inhibition at 1 µM (recombinant A3R (human)): 44 ± 3%; inhibition at 1 µM (recombinant A2AR (human)): 32 ± 2% |
| – | 7.2 ± 2.4 nM | 3.4 ± 1.9% | – | – | COc1cccc(-c2nc(SCc3cccc(C)n3)nc(N)c2C#N)c1 [21b, 4-Amino-6-(3-methoxyphenyl)-2-(((6-methylpyridin-2-yl)methyl)thio)pyrimidine-5-carbonitrile] | inhibition at 1 µM (recombinant A2BR (human); read-out: % inhib., A2B): 35 ± 10%; inhibition at 1 µM (recombinant A3R (human)): 42 ± 11%; inhibition at 1 µM (recombinant A2AR (human)): 46 ± 1% |
| 237 ± 48 nM | 306 ± 17 nM | 1.4 ± 3.1% | – | – | COc1ccc(-c2nc(SCc3ncc[nH]3)nc(N)c2C#N)cc1 [21c, 2-(((1H-Imidazol-2-yl)methyl)thio)-4-amino-6-(4-methoxyphenyl)pyrimidine-5-carbonitrile] | inhibition at 1 µM (recombinant A3R (human)): 51 ± 5% |
| 208 ± 27 nM | 48 ± 2.8 nM | 4.9 ± 3.3% | 703 ± 50 nM | 554 ± 273 nM | COc1cccc(-c2nc(SCc3ncc[nH]3)nc(N)c2C#N)c1 [21d, 2-(((1H-Imidazol-2-yl)methyl)thio)-4-amino-6-(3-methoxyphenyl)pyrimidine-5-carbonitrile] | – |
| 126 ± 12 nM | 18 ± 2.1 nM | 18 ± 3.3% | 79 ± 9.4 nM | 93 ± 63 nM | Cc1cccc(CSc2nc(N)c(C#N)c(-c3cccc(O)c3)n2)n1 [21e, 4-Amino-6-(3-hydroxyphenyl)-2-(((6-methylpyridin-2-yl)methyl)thio)pyrimidine-5-carbonitrile] | – |
| 38 ± 7.3 nM | 110 ± 31 nM | 41 ± 6.1% | 112 ± 14 nM | 96 ± 13.3 nM | N#Cc1c(N)nc(SCc2ncc[nH]2)nc1-c1cccc(O)c1 [21f, 2-(((1H-Imidazol-2-yl)methyl)thio)-4-amino-6-(3-hydroxyphenyl)pyrimidine-5-carbonitrile] | – |
| 30 ± 2.5 nM | 2.9 ± 0.7 nM | -0.06 ± 3.3% | 701 ± 244 nM | 35 ± 19 nM | COc1ccc(-c2c(C#N)c(N)nc(SCc3cccc(C)n3)c2C#N)cc1 [22a, 2-Amino-4-(4-methoxyphenyl)-6-(((6-methylpyridin-2-yl)methyl)thio)pyridine-3,5-dicarbonitrile] | – |
| 75 ± 30 nM | 0.49 ± 0.06 nM | 16 ± 2.3% | – | 71 ± 25 nM | COc1cccc(-c2c(C#N)c(N)nc(SCc3cccc(C)n3)c2C#N)c1 [22b, 2-Amino-4-(3-methoxyphenyl)-6-(((6-methylpyridin-2-yl)methyl)thio)pyridine-3,5-dicarbonitrile] | Ki [3]: 52 nM; Ki [4]: 0.21 nM; inhibition at 1 µM (recombinant A3R (human)): 42 ± 11%; EC50 (A1R [2]): 1 nM |
| 24 ± 16 nM | 3.5 ± 1.3 nM | 109 ± 7.8% | 74 ± 3.4 nM | 15 ± 3.1 nM | Cc1cccc(CSc2nc(N)c(C#N)c(-c3cccc(O)c3)c2C#N)n1 [22e, 2-Amino-4-(3-hydroxyphenyl)-6-(((6-methylpyridin-2-yl)methyl)thio)pyridine-3,5-dicarbonitrile] | – |
| 1.2 ± 0.2 nM | 53 ± 18 nM | 122 ± 5.2% | 22 ± 6.7 nM | 2.8 ± 0.1 nM | CC(=O)Nc1ccc(-c2c(C#N)c(N)nc(SCc3cccc(C)n3)c2C#N)cc1 [22g, N-(4-(2-Amino-3,5-dicyano-6-(((6-methylpyridin-2-yl)methyl)thio)pyridin-4-yl)phenyl)acetamide] | – |
| – | – | – | – | – | CSc1nc(N)c(C#N)c(-c2ccc(NC(C)=O)cc2)c1C#N [compound 12, N-(4-(2-Amino-3,5-dicyano-6-(methylthio)pyridin-4-yl)phenyl)acetamide] | BBB permeability [5]: poor BBB permeability |
| – | – | – | – | – | CSc1nc(N)c(C#N)c(-c2ccc(NC(C)=O)cc2)n1 [compound 13, N-(4-(6-Amino-5-cyano-2-(methylthio)pyrimidin-4-yl)phenyl)acetamide] | BBB permeability [5]: poor BBB permeability |
| – | – | – | – | – | COc1ccc(-c2c(C#N)c(N)nc(SC)c2C#N)cc1 [compound 14, 2-Amino-4-(4-methoxyphenyl)-6-(methylthio)pyridine-3,5-dicarbonitrile] | standard uptake value (SUV), brain uptake [5]: ~ 3 g/mL |
| – | – | – | – | – | COc1ccc(-c2nc(SC)nc(N)c2C#N)cc1 [compound 15, 4-Amino-6-(4-methoxyphenyl)-2-(methylthio)pyrimidine-5-carbonitrile] | standard uptake value (SUV), brain uptake [5]: ~ 3 g/mL |
